Assay results from ChEMBL document CHEMBL1140444, “Synthesis and structure-activity relationships of novel anti-hepatitis C agents: N3,5'-cyclo-4-(beta-D-ribofuranosyl)-vic-triazolo[4,5-b]pyridin-5-one derivatives” (2005).

How the values were obtained:
[1] = tested on: Hepatitis C virus; assay: Effective concentration against HCV RNA replication in a subgenomic replicon Huh7 cell line; type: functional, Hepacivirus hominis; conditions: Huh-7
How it was run: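 HCV replicon Clone A cells in log-phase growth exposed to various compound concentrations for 3 days. HCV RNA extracted and quantified by real-time PCR. EC90 is the concentration reducing HCV RNA by 90%.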

[2] = tested on: Huh-7; assay: Cytotoxic concentration against HCV RNA replication in a subgenomic replicon Huh7 cell line; type: functional; conditions: Homo sapiens

Compound	EC90 [1]	CC50 [2]
Cc1cc(=O)n2c3c1nnn3C[C@H]1O[C@@H]2[C@H](O)C1O (single isomer, unassigned)	15.4 µM	22.6 µM
CN(C)c1cc(=O)n2c3c1nnn3C[C@H]1O[C@@H]2[C@H](O)C1O (single isomer, unassigned)	> 100 µM	> 100 µM
O=c1c(Cl)cc2nnn3c2n1[C@@H]1O[C@H](C3)C(O)[C@H]1O (single isomer, unassigned)	2.1 µM	0.06 µM
O=c1ccc2nnn3c2n1[C@@H]1O[C@H](C3)C(O)[C@H]1O (single isomer, unassigned)	79.8 µM	30.6 µM
OC1[C@@H](O)[C@H]2O[C@@H]1Cn1nnc3ccc(=S)n2c31 (single isomer, unassigned)	10 µM	11.9 µM
O=c1c(Br)cc2nnn3c2n1[C@@H]1O[C@H](C3)C(O)[C@H]1O (single isomer, unassigned)	1.9 µM	1.5 µM
Nc1cc(=O)n2c3c1nnn3C[C@H]1O[C@@H]2[C@H](O)C1O (single isomer, unassigned)	29.7 µM	74.2 µM

Now from value to molecule, other results behind:

EC90 [1]	Compound	CC50 [2]
> 100 µM	CCNc1cc(=O)n2c3c1nnn3C[C@H]1O[C@@H]2[C@H](O)C1O (single isomer, unassigned)	> 100 µM
86.1 µM	COCCNc1cc(=O)n2c3c1nnn3C[C@H]1O[C@@H]2[C@H](O)C1O (single isomer, unassigned)	97.3 µM
7.4 µM	CNc1cc(=O)n2c3c1nnn3C[C@H]1O[C@@H]2[C@H](O)C1O (single isomer, unassigned)	4.6 µM
> 100 µM	CCCNc1cc(=O)n2c3c1nnn3C[C@H]1O[C@@H]2[C@H](O)C1O (single isomer, unassigned)	> 100 µM
> 100 µM	CCCCNc1cc(=O)n2c3c1nnn3C[C@H]1O[C@@H]2[C@H](O)C1O (single isomer, unassigned)	> 100 µM
> 100 µM	O=c1cc(NCCO)c2nnn3c2n1[C@@H]1O[C@H](C3)C(O)[C@H]1O (single isomer, unassigned)	> 100 µM
> 100 µM	O=c1cc(NC2CC2)c2nnn3c2n1[C@@H]1O[C@H](C3)C(O)[C@H]1O (single isomer, unassigned)	> 100 µM
> 100 µM	O=c1cc(NCCCO)c2nnn3c2n1[C@@H]1O[C@H](C3)C(O)[C@H]1O (single isomer, unassigned)	> 100 µM
